# Source: ChEMBL document CHEMBL4513216, “Probing the Open Global Health Chemical Diversity Library for Multistage-Active Starting Points for Next-Generation Antimalarials” (ACS Infect Dis, 2020)
# Test: Toxicity liver stage against HepG2, at 10uM
# Type: cell-based
# Parameters: test concentration 10 uM, cell line HepG2-A16-CD81EGFP
# Conditions: human, HepG2-A16-CD81EGFP cells; read-out: INHIBITION
# Method in brief: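 Uninfected HepG2-A16-CD81EGFP cells, 3 × 10^3 per well, 1536-well, plated on prespotted compound at 10 μM final, parasite-free screening media added to match infected plates; puromycin 10 μM positive, DMSO 0.5% negative; run in parallel with 48 h PbLuc assay at 37 °C, 5% CO2; viability by CellTiter-Glo luminescence, normalized to controls.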
row,Compound,cytotoxicity at 10 µM [%]
1,COC[C@@]12CCO[C@@H]1CCN(Cc1ccccc1OC)C2,-110
2,Cc1cc(-c2cnc(NCc3ccncc3)nc2C(C)C)on1,59.7
3,Cc1cc(CNc2ccc(-c3nc(C4CC4)no3)cn2)no1,2.55
4,Cc1cc(NC(=O)CCn2nc(C)c3ccccc32)n(C(C)C)n1,4.95
5,CCc1ccc(C(=O)Nc2ccc3c(c2)N(C)CCN(C)C3)o1,-7.69
6,O=C(COc1coc(CN2CCCCCC2)cc1=O)c1ccccc1,4.21
7,COc1ccccc1C(C)N1CCN(S(C)(=O)=O)CC1 (stereo unspecified),9.62
8,Cc1nc2cc(=O)[nH]n2c(C)c1CC(=O)Nc1cnn(C(C)(C)C)c1,15
9,Cc1cc(C)c(C(=O)N2CCOC(c3cccs3)C2)c(=O)[nH]1 (stereo unspecified),-1.29
10,COCCn1ccc(=O)c(OCC(=O)Nc2ccccc2)c1C,3.72
11,CCN(CC)CCC(=O)NCc1cc2n(n1)CCN(C(=O)N(C)C)C2,-6.72
12,Cn1nnc(NCc2ccccc2OCc2ccc(Cl)cc2)n1,2.71
13,CC(C(=O)NCc1cccs1)N1CCN(Cc2nccn2C)CC1 (stereo unspecified),-14.5
14,CCn1cnnc1C1CCN(C(=O)c2ccc(Cl)cc2OC)CC1,-1.94
15,CC(C)(C)c1coc([C@@H]2COCCN2Cc2ccccn2)n1,-4.04
16,c1ccc(NCc2cn3c(n2)CN(Cc2ccoc2)CC3)nc1,10.4
17,Cc1ncsc1CN1C[C@@H]2COC[C@]2(COc2ccc(C#N)cn2)C1,-25.6
18,Cc1cnnn1Cc1nnn2c1CN(Cc1cccs1)CCC2,8.28
19,CS(=O)(=O)NC1CCN(C(=O)c2ccc3ccccc3c2)C1 (stereo unspecified),-9.14
20,OC(CNCCc1nnc2ccccn12)c1ccc2c(c1)OCO2 (stereo unspecified),4.06
21,CC(C(=O)N1CCN(c2ccccc2)CC1)n1cc(Br)cn1 (stereo unspecified),7.47
22,CN1CCCC(CNC(=O)N(C)Cc2ccc(Cl)c(F)c2)C1 (stereo unspecified),1.36
23,CN(CCCc1cnn(C)c1)C(=O)Nc1cccc2[nH]nnc12,-3.98

row,Compound,cytotoxicity at 10 µM [%]
1,CC(C)n1cc(CN(C)C[C@@H]2CCCN3CCCC[C@H]23)cn1,0.276
2,Cc1nc(C(C)(C)C)sc1C(=O)NCCNc1ncccc1C#N,-15.8
3,CN(CC1CN(Cc2cn3ccsc3n2)CCO1)c1cccnn1 (stereo unspecified),4.55
4,COc1ccc(OCCC(=O)N2CCCC2Cn2cccn2)cc1 (stereo unspecified),-39
5,O=C1CC(c2ccc(F)cc2)c2snc(C(=O)O)c2N1 (stereo unspecified),0.833
6,COc1ccccc1C(C)(C)NC(=O)NC1CCC(O)CC1 (stereo unspecified),-3.6
7,CCCC(=O)NC(Cc1ccc(C)cc1)c1ccccn1 (stereo unspecified),-2.25
8,Cn1cc(CN2CC[C@H]3O[C@@H](C(=O)NC4CC4)CC[C@H]32)cn1,-1.55
9,CN(C)C(=O)Cc1ccc(NC(=O)NC2CCCC2)cc1,-1.92
10,Cc1nc(NCC2CCOCC2)cc(C2CCN2S(C)(=O)=O)n1 (stereo unspecified),2.58
11,COc1coc(CN2CCCC3(CCC(=O)N(C4CC4)C3)C2)cc1=O (stereo unspecified),-39.9
12,COCCN1CCCC(C)(c2cc(O)[nH]n2)C1 (stereo unspecified),10.8
13,O=C(c1ccc2c(c1)[nH]c(=O)n2C1CCCC1)N1CC(O)C1,-53.5
14,CC(NC(=O)NCc1cc[nH]n1)c1ccc2c(c1)CCC(=O)N2 (stereo unspecified),-9.37
15,Cc1cnc(CN2CCN(C(C)c3nc(C4CC4)no3)CC2)cn1 (stereo unspecified),1.32
16,Cc1nc(C)n(CC2CCCN(Cc3cccnc3)C2)n1 (stereo unspecified),-18.7
17,Cc1cnn(CCNCc2ccccc2OCc2ccncc2)c1,-16.1
18,Cc1nn(CCC(=O)NC(C(=O)O)c2c(C)n[nH]c2C)c(C)c1C (stereo unspecified),-2.72
19,NCC1CCCN(c2nc(-c3ccccc3)nc3c2CCNCC3)C1 (stereo unspecified),-10.3
20,Cc1cc(N2CCC3(CCC(=O)N(CCCO)C3)CC2)nc(N(C)C)n1,-0.116
21,O=C(CO[C@@H]1CC[C@H]2[C@H]1OCCN2CC1CCOCC1)N1CCCC1,-11.6
22,CC(C)c1cccc(S(=O)(=O)NCCCN2CCC(O)CC2)c1,12.9
23,CCN1c2ccc(-c3cncn3CCCn3ccnc3C)cc2CC1C (stereo unspecified),-1.25

row,Compound,cytotoxicity at 10 µM [%]
1,CCC(CC)C(=O)Nc1ccc2oc(=O)n(CCN(C)C)c2c1,-13.7
2,CCOc1nnc(CN2CCC(c3cc4ccccc4[nH]3)CC2)s1,20.6
3,Cc1nnsc1C(=O)NCCNS(=O)(=O)c1cccs1,4.29
4,CNC(=O)COc1ccc(CNCc2c(C)nn(C)c2N(C)C)cc1,-5.92
5,Cc1cccnc1NC(=O)c1ccc(-n2cncn2)nn1,-1.52
6,CC(=O)N1CCN(c2cncc(C3CCNCC3)n2)CC1,16.8
7,CCc1cc(NC(=O)C2CCCN(C(=O)c3ccncc3)C2)[nH]n1 (stereo unspecified),-8.18
8,Cc1cccc(-n2nc(CC(C)C)nc2CCCC(N)=O)c1,3.4
9,O=C(c1ccccn1)N1CC[C@H]2[C@H]1CCN2S(=O)(=O)C1CC1,-123
10,Cc1cc(C2CCCCCN2Cc2cn(C)nc2C)no1 (stereo unspecified),-20.4
11,Cc1cnn(C2CN(CCOc3ccc(C#N)cc3)C2)c1,1.77
12,CSC(C)Cc1c(-c2ccccc2)ncn1CCCNc1cccnc1 (stereo unspecified),15.1
13,COc1ccc(N(c2ccc(OC)cc2)c2ccc(C(=O)O)s2)cc1,18.5
14,CC(=O)NCc1ccc(C(=O)N2CCCc3c(F)ccc(C)c32)cc1,-3.26
15,COC(=O)C(NC(=O)CCc1ccco1)c1cc(F)ccc1F (stereo unspecified),-0.448
16,COc1ccc(CNC[C@H]2COCc3nc4cc(F)ccc4n32)cc1,1.52
17,CN(Cc1cc(=O)c(O)co1)C1CCN(c2ccc(F)cc2)CC1,-3.73
18,CCOc1ccc(CC(=O)N2CCN(c3nccn3C)CC2)cc1,6.85
19,c1cnc(NCc2cncc3c2CCN(CC2CC2)C3)nc1,-101
20,CC(C)Cc1cc(NC(=O)c2ccc3[nH]nnc3c2)n(C)n1,-7
21,CCC(CO)N(Cc1ccccn1)C(=O)c1ccc2c(c1)CCO2 (stereo unspecified),-14.2
22,N#Cc1cccnc1N1CCCC(CO)(Cc2ccc(F)cc2)C1 (stereo unspecified),3.3
23,COc1ncccc1CN1C[C@@H]2COC[C@]2(CNC(=O)c2ccno2)C1,8.07

row,Compound,cytotoxicity at 10 µM [%]
1,CCC(CC)CNC(=O)N(C)C(C)c1ccccn1 (stereo unspecified),-6.2
2,c1cnc(N2C[C@H]3CN(CC4CCOC4)C[C@H]3C2)nc1 (stereo partly specified),-5.09
3,O=C(CN1CCc2cncnc2C1)NC1CCCCNC1=O (stereo unspecified),7.36
4,CN1CCCCC[C@@H]2[C@@H]1[C@H](c1ccccc1)CN2C(=O)c1cccnc1,-24.4
5,NCc1n[nH]c(=O)n1-c1ccccc1Oc1ccccc1,-5.04
6,CC(C)Oc1ncccc1CNC(=O)c1ccccn1,-21.3
7,COCCn1cc(C(=O)NC2CCS(=O)(=O)C2)c2ccccc2c1=O (stereo unspecified),-4.17
8,Cc1ccc(C)c(Sc2nccn(C)c2=O)c1,6.43
9,Cc1ncsc1CN1C[C@@H](OCc2ccccn2)[C@H]2OCCC[C@H]21,-141
10,CCCc1ccc(CN2CCC3(CCC(=O)N(C(C)C(=O)O)C3)CC2)o1 (stereo unspecified),-2.69
11,c1cc(CNCc2ccnc(N3CCCC3)c2)c2c(c1)OCCO2,3.64
12,O=C(CN1C(=O)CCNC1=O)N1CCC2(CCc3ccccc32)CC1,-11.2
13,CCc1nc(C2CCCN(C(=O)c3ccccc3Cl)C2)no1 (stereo unspecified),-5.43
14,COCCC(=O)N1CCCC(c2noc3nc(C)cc(C(F)(F)F)c23)C1 (stereo unspecified),-19.9
15,Cc1nc(CNC(=O)Nc2c(C)n[nH]c2C)cs1,3.51
16,CN1CCN(c2ncnc3c2CCN(c2ncc(F)cn2)CC3)CC1,7.61
17,O=C(NCc1csc(-c2cnccn2)n1)c1cnn2c1CCCC2,0.209
18,CCc1nc2c(NCC3COc4ccccc4C3)ncnc2o1 (stereo unspecified),10.5
19,c1ccc(-n2ccc(CN3CCCC(Cn4cncn4)C3)n2)cc1 (stereo unspecified),-16
20,COCC(C)(O)CNC(=O)c1cc(-c2cc(OC)ccc2OC)nn1C (stereo unspecified),-6.42
21,Cc1cnc(C(=O)N2CCCC(n3cncn3)C2)cn1 (stereo unspecified),-2.97
22,Cn1ccc(C(=O)NCc2ccccc2Cn2ccnc2)cc1=O,9.42
23,Cc1cc2ncc(CN(C)C)c(C3CCN(C)CC3)n2n1,-1.19

row,Compound,cytotoxicity at 10 µM [%]
1,CS(=O)(=O)NCc1nnc2n1CCN(Cc1ccc(F)cc1)C2,-72.7
2,COCCN1CCC12CCN(C(=O)Cc1cccs1)C2 (stereo unspecified),7.89
3,COc1ccccc1CN1C[C@@H]2COC[C@]2(COCc2ccncc2)C1,-70.9
4,O=C(NCC1CC1)C1CSCN1S(=O)(=O)c1ccccc1F (stereo unspecified),5.02
5,CCn1c(CN2CCN(CCO)CC2)nc2c(F)cccc21,-8.83
6,COc1ccc(-c2nc(C#N)c(N(C)C)o2)cc1S(=O)(=O)N(C)C,-7.19
7,N#Cc1c(F)cccc1Nc1cnn(CC(N)=O)c1,6.25
8,CN(C(=O)CN1CCc2nn(C)c(=O)cc2C1)c1nccs1,10.4
9,COCCn1/c(=N\C(=O)CN(C)S(C)(=O)=O)sc2cc(C)ccc21,-11.7
10,CCCNC(=O)Cc1c(C)nc2c(c1C)c(=O)[nH]n2C,11.4
11,Cc1cccc(CNCCOc2ccc(S(C)(=O)=O)cc2)c1,-0.302
12,O=c1c(NCc2ccccn2)c(NCC(O)CN2CCOCC2)c1=O (stereo unspecified),-54.5
13,CC(=O)N(C)CC(=O)NC1(c2ccc(Br)cc2)CC1,-10.7
14,Cc1nc(C(C)C)cc(N2CCC3(CCC(=O)N(CC4CC4)C3)CC2)n1,-2.99
15,Cc1ccc2oc(CN3CCC(C(=O)O)(n4ccnc4)CC3)c(C)c2c1,-9.06
16,CC(=O)Nc1nc(C(=O)N2CCCC(n3cncn3)C2)cs1 (stereo unspecified),-2.02
17,CC(=O)N1CCCC(c2ccc(Br)cn2)C1 (stereo unspecified),-24.1
18,COc1cccn(CC(=O)N(C)CCC2CCOCC2)c1=O,-19
19,CC(NCc1nnc2n1CCCC2)c1nc(Cc2ccccc2)no1 (stereo unspecified),-45.1
